The list is not random: actives were taken first. Their share in the collection is about 2.7%.
Phagocyt inh – inhibitors of macrophage phagocytosis, primary screen, imaging, J774A.1 cells, IgG beads. 0.07% of 110,000 active. J774A.1 macrophage IgG-bead phagocytosis. inhibition, % at 5 µM;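 active means inhibition above the mean of the plate negative controls plus 5 SD, cut at about 13% in these data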;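 further: phagocytic index as fraction of beads internalized from green versus red external bead signal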
Yeast growth inh – growth inhibitors of yeast BB579 in restrictive medium, primary screen, yeast lifespan-shortening project, S. cerevisiae; OD615, 48 h; inhibition, % at 10 µM; 0.51% of 140,000 active; AID 804, 2007;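 active means inhibition above a set limit, 3 SD over the mean compound inhibition, cut at about 44% in these data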
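System: DeaD yeast strain BB579; buffer or medium: CSMM-D dextrose restrictive medium; technique: OD at 615 nm; schedule: 4 h cell preincubation, 48 h compound exposure, 30 °C humidified; doses: single 10 µM dose; controls: amphotericin B 10 µg/mL, positive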
Yeast lifespan up – compounds extending yeast replicative lifespan, primary screen, S. cerevisiae, OD615 | S. cerevisiae growth with nicotinamide; deaD strain in restrictive glucose medium | inhibition of the nicotinamide effect, % at 10 µM | 0.68% of 130,000 active | AID 775, 2007;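 active means inhibition above a set limit, placed 3 SD over the median of all compounds, cut at about 26% in these data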
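Assay system: engineered S. cerevisiae DeaD replicative-lifespan strain, galactose-grown log-phase cells; medium: restrictive CSMM-D dextrose medium; also added: nicotinamide, 1.5 mM, co-present with compound; schedule: 48 h compound exposure at 30 °C, humidified; detection: absorbance at 615 nm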
RAM inhibit – inhibitors of the yeast RAM network, primary screen, dse1pr::URA3 reporter, 5-FOA selection; S. cerevisiae dse1pr::URA3 reporter, 5-FOA growth OD615, 2 d; analog-sensitive cbk1-as2 kinase mutant strain; inhibition, % at 50 µM; 1.8% of 190,000 active;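 active means inhibition above a set limit, 3 SD over mean compound inhibition, cut at about 8.4% in these data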;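 further: inhibition rescues growth on 5-FOA so higher OD means more RAM inhibition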
Hits are given with their value; - = inactive; . = no result given.

SMILES	Phagocyt inh	Yeast growth inh	Yeast lifespan up	RAM inhibit
COc1ccc(O)c(-c2cc(C(F)(F)C(F)F)nc(-c3ccccc3)n2)c1	-	-	-	9.1
Oc1c(Br)cc(Br)cc1C=Nc1ccc2c(c1)OCO2	.	97	-	-
Cc1cc(Sc2nc(N(C)C)nc(N(C)C)n2)nc(Cl)n1	.	.	.	-
COC(=O)c1ccccc1NC(=S)NC(=O)COc1ccccc1Cl	-	-	-	-
O=C(/C=C/c1cccc([N+](=O)[O-])c1)NCCSCc1c(Cl)cccc1Cl	-	-	-	9.7
CCN(c1ccccc1)S(=O)(=O)c1cc(C(=O)O)ccc1C	.	-	-	-
Cc1ccc(OCc2nc(-c3cccs3)no2)c([N+](=O)[O-])c1	.	.	.	8.7
CCOC(=O)N1CCC(N2C(=O)c3ccccc3C2Nc2c(C)cccc2C)CC1 (configuration not stated)	-	-	-	-
Fc1ccc2nc(Nc3nc4cc5c(cc4s3)OCCO5)sc2c1	-	-	-	-
FC(F)(F)c1cnc(Nc2ccc(N3CCOCC3)cc2)c(Cl)c1	-	-	-	-
CCOC(=O)c1cnc(SC)nc1Oc1cccc(NS(=O)(=O)c2ccc(F)cc2)c1	-	-	-	9.8
CCOC(=O)c1c(N2C(=O)Nc3ccccc3N2O)sc2c1CCCC2	-	-	30	-
Cc1sc(NC(=O)c2ccccc2)c(C(=O)c2ccccc2)c1C	-	-	-	11
CCOC(=O)COc1ccc2ccccc2c1/C=C/[N+](=O)[O-]	-	-	39	-
C/C(CCc1oc2ccc(Cl)cc2c1-c1ccc(C)o1)=N\O	.	-	.	9.4
CSc1ccccc1NC(=O)CN(c1cc(C)cc(C)c1)S(C)(=O)=O	-	-	-	-
O=[N+]([O-])c1ccc(-c2cnc(SC(c3ccccc3)c3ccccc3)[nH]2)cc1	-	-	-	9.5
NC1=NC2(CCCCC2)N=C(Nc2ccc(Br)cc2)N1	-	-	-	-
CCN(c1ccccc1)S(=O)(=O)c1cc(C(=O)Nc2ccc(F)c(F)c2)ccc1F	-	-	-	11
CCCCCn1c(=O)c(C(=O)OCC)c(O)c2ccccc21	-	-	-	9.0
Cc1cccc(NC(=O)CN(c2ccc(F)cc2)S(C)(=O)=O)c1	.	.	.	-
COc1ccccc1-n1c(=O)oc2ccc(Cl)cc2c1=O	-	53	-	-
Cc1nonc1C(=O)N/N=C/c1ccccc1	.	.	.	-
CC(C)NS(=O)(=O)c1ccc(OCC(=O)Nc2ccccc2F)cc1	-	-	-	-
CCOC(=S)SCC(=O)N1CCc2ccccc2C1C1C(=O)CC(C)(C)CC1=O (configuration not stated)	-	-	36.7	-
SMILES	Phagocyt inh	Yeast growth inh	Yeast lifespan up	RAM inhibit
CC(=O)NC1C(=O)N=C(SCC(=O)NC2CCCCC2)NC1=O (configuration not stated)	-	48	-	-
Cc1cc(-c2ccccc2)nc(SCC(=O)N2CCCC2)n1	.	.	.	-
CCc1ccc(S(=O)(=O)NC(=S)NC2CCCCC2)cc1	.	.	.	-
CCn1c(SCC(=O)Nc2nc3ccccc3s2)nnc1-c1ccc(OC)cc1	-	-	-	9.8
Cc1cc(C)c(S(=O)(=O)Nc2ccc(O)cc2)c(C)c1	-	-	-	-
CCOC(=O)c1c(NC(=O)c2cccnc2)sc(C)c1C	.	-	-	-
CC(C)N1C(=O)CSC1c1ccc(Br)cc1 (configuration not stated)	.	.	.	-
O=C(NCCOc1ccccc1)c1ccccc1[N+](=O)[O-]	.	.	.	-
COc1ccc(/C=C(/C(=O)c2ccc(Cl)cc2Cl)n2cncn2)cc1	-	-	43.1	-
Cc1cc(OC(=O)c2cc(F)c(F)cc2Cl)nc(C)n1	.	-	-	-
CC[n+]1c(/C=C(\C)OC)sc2ccccc21	.	.	.	-
CCOC(=O)c1cnc(SC)nc1Oc1cccc(NS(=O)(=O)c2ccccc2)c1	-	-	-	-
COC(=O)c1ccc(C(=O)OC)c(NC(=O)COC(=O)c2ccc(OC)c(OC)c2OC)c1	-	-	-	11
CCn1cc(C(=O)O)c(=O)c2ccc(C)nc21	.	-	64.1	-
CCOc1ccc(-n2c(C)c(C(C)=O)c3cc(OCC(N)=O)ccc32)cc1	.	.	.	-
O=C(COc1ccccc1)NCCSCc1ccc(Cl)cc1	.	-	-	9.9
Cc1ccc(NC(=O)C(c2ccccc2)N(C)C)cc1Cl (configuration not stated)	.	.	.	-

Source: PubChem
